# Experimental data published in BindingDB's records for doi:10.1021/jm00130a016 (American Cyanamid, 1989).
# Biological target: T1, Sterol O-acyltransferase 1 (Homo sapiens, UniProt P35610)
# T1 sequence (P35610 whole entry): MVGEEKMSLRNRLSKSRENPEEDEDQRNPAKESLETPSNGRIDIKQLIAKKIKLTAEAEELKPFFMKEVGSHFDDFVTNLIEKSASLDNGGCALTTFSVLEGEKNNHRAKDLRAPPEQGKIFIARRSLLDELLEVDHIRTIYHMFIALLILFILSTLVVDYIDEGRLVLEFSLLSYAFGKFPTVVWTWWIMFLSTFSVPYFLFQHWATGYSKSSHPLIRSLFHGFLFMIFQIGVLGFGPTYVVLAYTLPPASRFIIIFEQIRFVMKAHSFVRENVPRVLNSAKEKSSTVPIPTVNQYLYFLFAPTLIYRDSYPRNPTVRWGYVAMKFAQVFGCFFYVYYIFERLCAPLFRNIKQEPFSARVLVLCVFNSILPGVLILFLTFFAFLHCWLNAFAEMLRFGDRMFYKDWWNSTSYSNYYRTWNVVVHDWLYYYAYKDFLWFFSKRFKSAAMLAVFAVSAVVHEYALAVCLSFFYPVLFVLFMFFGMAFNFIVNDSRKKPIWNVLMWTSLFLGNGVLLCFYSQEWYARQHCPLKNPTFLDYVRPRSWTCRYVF
# Experiment: In vitro inhibitory concentration against […] derived from smooth muscle cells from thoracic aorta of monkeys
row,Compound,IC50
1,CCCCCCCN(Cc1ccco1)C(=O)Nc1cc(C)c(C)cc1C,0.14 µM

# Biological target: T1, Sterol O-acyltransferase 1
# Experiment: In vitro inhibitory concentration against ACAT derived from smooth muscle cells from thoracic aorta of monkeys
# In short: (§1)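 Aortic smooth-muscle cells from African green monkey thoracic aorta, grown 48 h in DMEM/10% FCS with LDL from hypercholesterolemic monkeys plus graded compound concentrations (methanol). Albumin-bound [14C]oleate then added for 2.5 h; cells trypsinized, Folch lipid extraction, [14C]cholesteryl esters isolated by TLC and counted by scintillation; IC50 derived.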
row,Compound,IC50
1,CCCCN(C(=O)Nc1ccc(C)cc1C)c1ccccc1,26.9 µM
2,Cc1cc(C)c(NC(=O)N(Cc2ccccc2)Cc2ccccc2)cc1C,1.08 µM

# Biological target: T2, Sterol O-acyltransferase 1 (Rattus norvegicus, UniProt O70536)
# T2 sequence (O70536 whole entry): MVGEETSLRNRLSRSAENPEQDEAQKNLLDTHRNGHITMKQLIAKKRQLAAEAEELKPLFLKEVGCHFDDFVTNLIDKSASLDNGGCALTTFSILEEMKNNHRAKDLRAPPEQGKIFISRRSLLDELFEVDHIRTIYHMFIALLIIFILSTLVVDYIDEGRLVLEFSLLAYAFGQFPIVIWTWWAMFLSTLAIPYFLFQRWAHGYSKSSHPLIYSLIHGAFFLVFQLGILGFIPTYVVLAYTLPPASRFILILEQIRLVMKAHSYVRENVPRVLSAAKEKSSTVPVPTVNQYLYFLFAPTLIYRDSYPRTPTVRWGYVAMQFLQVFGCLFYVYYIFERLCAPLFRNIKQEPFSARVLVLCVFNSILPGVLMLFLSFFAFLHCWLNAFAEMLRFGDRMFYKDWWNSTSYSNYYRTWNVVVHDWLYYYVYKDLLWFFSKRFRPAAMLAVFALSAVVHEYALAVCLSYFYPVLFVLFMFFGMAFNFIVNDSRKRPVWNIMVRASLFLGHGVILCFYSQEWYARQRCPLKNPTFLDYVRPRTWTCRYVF
# Experiment: In vitro inhibitory concentration against […] derived from rat adrenals
row,Compound,IC50
1,CCCCCCCN(Cc1ccco1)C(=O)Nc1cc(C)c(C)cc1C,2.24 µM

# Biological target: T1, Sterol O-acyltransferase 1
# Experiment: In vitro inhibitory concentration against acyl coenzyme A:cholesterol acyltransferase derived from smooth muscle cells from thoracic aorta of monkeys
# In short: as §1
row,Compound,IC50
1,CCCCN(CCCC)C(=O)Nc1ccc(C)c(Cl)c1,12.8 µM
2,CC(C)(C)CCN(Cc1cccs1)C(=O)Nc1c(Cl)cc(Cl)cc1Cl,2.62 µM
3,CC(C)(C)CCN(Cc1cccs1)C(=O)Nc1ccc(F)cc1F,17 µM
4,CCCCN(Cc1ccccc1)C(=O)Nc1ccc(C)cc1C,1.83 µM
5,O=C(Nc1cccc(Cl)c1)N(Cc1ccccc1)Cc1ccccc1,39.9 µM

# Results, then the compound that gave them:
row,IC50,Compound
1,3.62 µM,CCCCN(Cc1ccccc1)C(=O)Nc1c(Cl)cc(Cl)cc1Cl
2,6.3 µM,Cc1c(Cl)cccc1NC(=O)N(CCC(C)(C)C)Cc1cccs1
3,24 µM,CCCCN(CCCC)C(=O)Nc1cccc(C)c1
